What is called EC50 is the midpoint of the concentration-response curve. The term Emax denotes the maximal effect, on the per cent scale that the assay sets. One may read the IC50 as the concentration that gives 50% inhibition. What is called inhibition is how much of the control response was suppressed. One may read the solubility as the concentration that dissolves in the medium under given conditions.

The values below come from ChEMBL document CHEMBL2150889, “Azetidinyl oxadiazoles as potent mGluR5 positive allosteric modulators” (Bioorg Med Chem Lett, 2012).

In brackets after ≈: the same amount, converted by molar mass.

Data set [1] concerns the target T1, Metabotropic glutamate receptor 5 (Homo sapiens, UniProt P41594). Description: Positive allosteric modulation of human mGluR5 expressed in recombinant HEK293 cells by FLIPR assay. The class given is cell-based. The essentials:
(§1)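 HEK293 cells recombinantly expressing human mGluR5 were seeded at 2×10^4 cells/well on poly-D-lysine. They were incubated overnight at 37 °C in glutamate/glutamine-free medium, then loaded for 1 h at 37 °C with calcium 5 dye containing 3 U/ml glutamic pyruvic transaminase and 3 mM sodium pyruvate. Calcium flux was read by FLIPR.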

Data set [2] addresses T1, Metabotropic glutamate receptor 5. Briefly: Negative allosteric modulation of human mGluR5 expressed in recombinant HEK293 cells by FLIPR assay. Type of data set: cell-based. Particulars: for inhibition: concentration not given here. Put shortly: as §1
Data set [3] in a line: Solubility of the compound in potassium phosphate buffer after 4 hrs by UPLC analysis. Type of data set: physicochemical. The essentials: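 DMSO stock of compound (300 μL) was diluted with 2 × 200 μL of 25 mM potassium phosphate buffer. The mixture was shaken on a titer plate shaker for 4 h.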
Data set [4] has as its system Liver microsomes. Briefly: Intrinsic clearance in human liver microsomes. The class given is ADME, Microsome. Put shortly:
(§2)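 Intrinsic clearance was determined by the Obach method. Liver blood flow was taken as 1.5 L/min for human and 20 mL/min for rat. Human values are expressed in L/min and rat values in mL/min.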

Data set [5] has as its system Liver microsomes. Description: Intrinsic clearance in rat liver microsomes. Type of data set: ADME, Microsome. The essentials: as §2
On the technique in general: Liver microsomes are a subcellular fraction often used to study metabolism.

Data set [6] is described as follows: Plasma protein binding in human. Particulars: read-out: PPB (converted). The class given is ADME, cell-free.
Data set [7] can be described thus: Plasma protein binding in rat. Type of data set: ADME, cell-free. The conditions noted are these: read-out: PPB (converted).
Data set [8] in a line: Ratio of drug level in brain to plasma of rat at 10 mg/kg, po after 1 hr. The conditions noted are these: brain and plasma, read-out: BPR. Details: dose 10 mg/kg, route oral. Type of data set: ADME, organism-based. The essentials:
(§3)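 Rats got a single 10 mg/kg oral dose (n = 2 animals). Brain and plasma were sampled at 1 h. Concentrations were measured by HPLC-tandem MS and averaged values reported. Brain/plasma ratio is brain level (ng/g) divided by plasma level (ng/mL).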

Data set [9] addresses T1, Metabotropic glutamate receptor 5. Briefly: Binding affinity to human mGluR5 expressed in recombinant HEK293 cells by radiolabeled assay. The class given is cell-based.
Target sequence in this assay (P41594 21-1212 limits assumed): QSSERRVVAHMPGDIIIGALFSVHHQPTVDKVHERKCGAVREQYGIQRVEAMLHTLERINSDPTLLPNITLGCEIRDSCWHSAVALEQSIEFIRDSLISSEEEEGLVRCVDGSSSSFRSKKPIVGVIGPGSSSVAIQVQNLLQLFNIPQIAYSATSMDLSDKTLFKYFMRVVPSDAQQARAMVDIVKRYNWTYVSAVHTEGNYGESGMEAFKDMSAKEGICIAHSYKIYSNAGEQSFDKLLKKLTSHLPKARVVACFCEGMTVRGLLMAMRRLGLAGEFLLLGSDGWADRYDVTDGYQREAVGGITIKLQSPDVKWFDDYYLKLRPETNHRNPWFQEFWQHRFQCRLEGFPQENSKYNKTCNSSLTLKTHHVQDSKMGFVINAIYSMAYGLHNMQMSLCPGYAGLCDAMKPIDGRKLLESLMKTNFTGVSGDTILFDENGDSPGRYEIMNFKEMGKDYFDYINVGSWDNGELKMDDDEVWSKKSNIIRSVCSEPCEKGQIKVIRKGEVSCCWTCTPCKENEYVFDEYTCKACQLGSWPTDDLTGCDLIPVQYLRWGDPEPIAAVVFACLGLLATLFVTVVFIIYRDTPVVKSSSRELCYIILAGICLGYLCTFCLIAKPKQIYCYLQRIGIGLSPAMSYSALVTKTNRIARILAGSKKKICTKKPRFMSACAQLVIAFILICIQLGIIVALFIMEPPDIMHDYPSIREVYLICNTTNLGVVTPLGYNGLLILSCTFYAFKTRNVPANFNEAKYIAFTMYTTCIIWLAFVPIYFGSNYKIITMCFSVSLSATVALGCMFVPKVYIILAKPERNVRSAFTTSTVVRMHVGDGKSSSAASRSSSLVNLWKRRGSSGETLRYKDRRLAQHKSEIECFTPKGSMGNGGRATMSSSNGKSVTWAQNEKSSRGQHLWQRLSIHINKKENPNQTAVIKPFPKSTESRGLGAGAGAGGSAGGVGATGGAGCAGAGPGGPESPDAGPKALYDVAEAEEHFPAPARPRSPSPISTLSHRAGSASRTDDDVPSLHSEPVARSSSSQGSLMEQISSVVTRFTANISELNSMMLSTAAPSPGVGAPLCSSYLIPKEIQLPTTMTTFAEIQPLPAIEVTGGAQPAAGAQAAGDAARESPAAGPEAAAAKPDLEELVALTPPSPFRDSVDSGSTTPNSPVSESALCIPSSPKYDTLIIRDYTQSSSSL
Data set [10] can be described thus: Drug uptake in rat brain at 10 mg/kg, po after 1 hr. The class given is ADME, organism-based. Details: dose 10 mg/kg, route oral. The conditions noted are these: read-out: Drug uptake. Put shortly: as §3
The nature of data set [11]: Plasma concentration in rat at 10 mg/kg, po after 1 hr. Type of data set: ADME, organism-based. Details: dose 10 mg/kg, route oral. Put shortly:
as §3

In the case of `O=C(c1ccc(F)cc1)N1CC(c2nc(-c3cccc(Cl)c3)no2)C1`, in [1], the EC50 is over 10 µM and the Emax is -12%. Further, in data set [2], the IC50 was 4 µM and the inhibition worked out at 60%. The concentration in solution in data set [3] (solubility at 4 h) was 47 µM (≈ 16.8 µg/mL).

For `CC1CCCCC1C(=O)N1CC(c2nc(-c3cccc(F)c3)no2)C1` (stereo not drawn), in data set [1], the Activity was determined as 48%, the EC50 came to 0.54 µM and the Emax stood at 87%. Also, in data set [2], the IC50 is over 10 µM. In data set [3], this compound gave a solubility at 4 h of 180 µM (≈ 61.8 µg/mL). The compound further registered a CLH in the data set with Liver microsomes [4] of 1.6 L/min. The CLH in the data set on Liver microsomes [5] came out at 13 mL/min. Further, in data set [6], the fraction unbound was 0.034. Further, the fraction unbound in data set [7] is 0.055.

As for `O=C(C1CCC(F)(F)CC1)N1CC(c2nc(-c3cccc(Cl)c3)no2)C1`, in data set [8], the Kp at 1 h worked out at 1.75. Further, the values for the Activity in data set [1] and in data set [9] were 3% and 3.8 µM, respectively. In addition, the EC50 in [1] was determined as 0.18 µM. Also, the Emax in [1] was 75%. Moreover, the IC50 in data set [2] was over 10 µM. In data set [3], the solubility at 4 h came out at 130 µM (≈ 49.6 µg/mL). In addition, the figures for the CLH with Liver microsomes [4] and in the data set with Liver microsomes [5] were 0.9 L/min and 24 mL/min, respectively. The fraction unbound in data set [6] is 0.013; in data set [7], 0.031. In addition, the concentration at 1 h is 280 ng/g in data set [10] and 0.16 µg/mL in data set [11].

Turning to `O=C([C@H]1CC2CCC1C2)N1CC(c2nc(-c3cccc(F)c3)no2)C1` (stereo partly drawn), in data set [8], the Kp at 1 h was determined as 2.33. The EC50 in data set [1] came to 0.072 µM. Moreover, the Emax in data set [1] is 140%. Moreover, in data set [3], the solubility at 4 h was 54 µM (≈ 18.4 µg/mL). Besides, the CLH was 59 L/min with Liver microsomes [4] and 16 mL/min with Liver microsomes [5]. The fraction unbound in [6] is 0.007; in data set [7], 0.008. In addition, the concentration at 1 h in data set [10] came to 84 ng/g; in data set [11], 0.036 µg/mL.

Take `O=C(c1ccccc1F)N1CC(c2nc(-c3cccc(Cl)c3)no2)C1`: in data set [1], the EC50 is over 10 µM and the Emax is -12%. Besides, in data set [2], the IC50 amounted to 0.67 µM and the inhibition was found to be 86%.

In the case of `O=S(=O)(c1ccc(F)cc1)N1CC(c2nc(-c3cccc(Cl)c3)no2)C1`, in data set [1], the EC50 is over 10 µM and the Emax is -7%. For the same compound, in [2], the IC50 is 0.13 µM and the inhibition turned out to be 85%.

`Cc1cccc(-c2noc(C3CN(C(=O)c4cccc(F)c4)C3)n2)c1`: in data set [1], the EC50 was over 10 µM and the Emax amounted to 15%. For the same compound, in data set [2], the IC50 worked out at 2.1 µM and the inhibition came out at 62%.

In the case of `CC1CCC(C(=O)N2CC(c3nc(-c4cccc(F)c4)no3)C2)CC1` (stereo not drawn), in [1], the Activity amounted to 11%, the EC50 was 2.2 µM and the Emax is 47%. Also, in [2], the IC50 is over 10 µM.

With `COC1CCN(C(=O)N2CC(c3nc(-c4cccc(Cl)c4)no3)C2)CC1`, in data set [1], the EC50 was over 10 µM and the Emax stood at 11%. Further, the half-inhibitory concentration (IC50) in [2] is over 10 µM.

Take `Cc1cccc(-c2noc(C3CN(C(=O)C4CCC(F)(F)CC4)C3)n2)c1`: in [1], the Activity was 3%, the EC50 turned out to be 0.59 µM and the Emax worked out at 36%. Moreover, the IC50 in data set [2] was over 10 µM.

With `Cc1cccc(-c2noc([C@@H]3CCN3C(=O)c3ccccc3F)n2)c1`, in [1], the EC50 was over 10 µM and the Emax is 6.2%. Also, in data set [2], the IC50 was found to be 1.8 µM and the inhibition was found to be 58%.

In the case of `CC1CCC(C(=O)N2CC(c3nc(-c4cccc(Cl)c4)no3)C2)CC1` (stereo not drawn), in [1], the Activity amounted to 120%, the EC50 stood at 1.5 µM and the Emax turned out to be 75%. The half-inhibitory concentration (IC50) in data set [2] is over 10 µM.
